Measured values from different studies.
Observed: cell growth or viability

For `Cc1cc(Cn2ccnc2)nn1C`, the IC50 was 487 µM (SH-SY5Y; MTT; 24 h).
For `CNC(=O)c1cc(Oc2ccc(NC(=O)Nc3ccc(Cl)c(C(F)(F)F)c3)cc2)ccn1`, the IC50 was 4.08 µM (PLC-PRF-5; imaging; 72 h).
The EC50 of `C[C@H](Nc1ccc2c(c1)OCCn1cc(N3C(=O)OC[C@H]3C(F)F)nc1-2)C(N)=O` is reported as 0.0312 µM (EFM-19; ATP luminescence; 5 days).
With `Cc1cc(C)n(Cn2ccnc2)n1` the IC50 was 50.3 µM (SH-SY5Y; MTT; 24 h).
`CN(C)CCNC(=O)c1cccn2c(=O)c3cc4ccccc4cc3nc12` has an IC50 of 16.2 µM (PLC-PRF-5; imaging; 72 h).
The EC50 of `Cc1nc(NC(=O)N2CCC[C@H]2C(N)=O)sc1-c1ccnc(C(C)(C)C(F)(F)F)c1` is reported as 0.38 µM (EFM-19; ATP luminescence; 5 days).
The IC50 of `COc1ccc(C[C@H](N)C(=O)N[C@H]2[C@@H](O)[C@H](n3cnc4c(N(C)C)ncnc43)O[C@@H]2CO)cc1` is reported as 1.36 µM (J774.1; resazurin; 72 h).
`Cc1nc(Nc2ncc(C(=O)Nc3c(C)cccc3Cl)s2)cc(N2CC[C@H](O)C2)n1` gave an inhibition of 66% (SUP-B15; ATP luminescence; 10 µM; 72 h).
